Measured values taken from ChEMBL document CHEMBL1153564 (Antimicrob Agents Chemother, 2008).
Converted amounts (≈) assume the structure as drawn. The source made the active and inactive calls. The calls are words filed in the database; no cut-off is given here. Starred links: 1 amine or outer side, 2 acyl side, 3 side chain; linkers in the order of their positions; H or OH if unused. Positions of bridges follow the written chain, without caps; N, C: chain ends. Non-standard residues stand in square brackets, D forms with d. Residues, ends and D or L forms follow the SMILES beside them. *: point of attachment. pTerphenylCO(4''-OnC5H11) = CCCCCOc1ccc(-c2ccc(-c3ccc(C(=O)*)cc3)cc2)cc1; Orn(4R-OH,5R-OH) = O=C([C@H](C[C@@H](O)[C@@H](O)N[*:3])N[*:1])[*:2]; hTyr(3S-OH,4S-OH) = N[C@H](C(=O)O)[C@H](O)[C@@H](O)c1ccc(O)cc1; Pro(3S-OH,4S-Me) = C[C@H]1CN[C@H](C(=O)O)[C@H]1O; Hyp = O=C(O)[C@@H]1C[C@@H](O)CN1

Assays:
Nakaseomyces glabratus [1] = assay: Antifungal activity against Candida glabrata 5376 infected in neutropenic ICR/Swiss mouse candidiasis model assessed as […] burden per kidney administered intraperitoneally every 48 hrs up to 4 days measured per 96 hrs; type: functional; conditions: Nakaseomyces glabratus, 5376, Kidney, ip
Summary of the method: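 Neutropenic ICR/Swiss mice infected i.v. with the strain; therapy began 2 h later. Total doses of 1.25–320 mg/kg/96 h were given i.p. as 1, 2, 4 or 6 doses (q96h, q48h, q24h, q16h), three mice per regimen. Kidney CFU were counted after 4 days. Effect is the change from untreated controls at the end of therapy.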

Candida albicans [2] = assay: Antifungal activity against Candida albicans K-1 infected in neutropenic ICR/Swiss mouse candidiasis model assessed as suppression of fungal regrowth at 5 mg/kg, ip administered 2 hrs postinfection as single dose by time-kill assay; type: functional, organism-based; parameters: dose 5 mg/kg
Summary of the method: (§1)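 Single ip dose (20, 5 or 1.25 mg/kg) given 2 h after iv infection of neutropenic mice with K-1. Three treated and three control mice were sampled at intervals over 96 h for kidney CFU. PAFE is the time for treated burden to rise 1 log10 after serum levels fall below MIC, minus the same time in controls. Free drug was taken as 1%.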

Nakaseomyces glabratus [3] = assay: Antifungal activity against Candida glabrata 5376 infected in neutropenic ICR/Swiss mouse candidiasis model assessed as suppression of fungal regrowth at 20 mg/kg, ip administered 2 hrs postinfection as single dose by time-kill assay; type: functional, organism-based; parameters: dose 20 mg/kg
Summary of the method: (§2)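 Neutropenic mice were infected i.v. and 2 h later given a single i.p. dose (1.25, 5 or 20 mg/kg). Groups of three treated and three control mice were killed at intervals over 96 h, and kidney CFU were counted on SDA (limit 100 CFU/ml). The post-antifungal effect is t − c: the time for a 1 log10 CFU/kidney increase once serum levels fall below the MIC in treated mice, minus the same time in controls.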

Serum [4] = assay: Fraction unbound in Candida glabrata 5376-infected neutropenic ICR/Swiss mouse serum at 5 mg/kg, ip administered 2 hrs postinfection as single dose; type: ADME, organism-based; parameters: dose 5 mg/kg, route intraperitoneal; conditions: in vivo
Serum [5] = assay: Fraction unbound in Candida glabrata 5376-infected neutropenic ICR/Swiss mouse serum at 20 mg/kg, ip administered 2 hrs postinfection as single dose measured after 32 hrs; type: ADME, organism-based; parameters: dose 20 mg/kg, route intraperitoneal; conditions: in vivo
Candida albicans [6] = assay: Antifungal activity against Candida albicans K-1 infected in neutropenic ICR/Swiss mouse candidiasis model assessed as dose required for 1-log10 reduction in […] per kidney administered intraperitoneally every 16 hrs up to 4 days measured per 96 hrs; type: functional
Summary of the method: (§3)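 Neutropenic mice were infected iv with C. albicans K-1 2 h before therapy. Total doses of 1.25, 5, 20, 80 and 320 mg/kg/96 h were split into 1, 2, 4 or 6 ip doses (q96h, q48h, q24h, q16h), three mice per regimen. Effect is the log10 CFU/kidney relative to untreated controls at 96 h. Static and 1-log doses were taken from a Hill model fit.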

Candida albicans [7] = assay: Antifungal activity against Candida albicans K-1 infected in neutropenic ICR/Swiss mouse candidiasis model assessed as dose required to maintain […] of 3.90 +/- 0.15 log10CFU per kidney administered intraperitoneally every 48 hrs up to 4 days measured per 96 hrs; type: functional; summary of the method: as §3
Candida albicans [8] = assay: Antifungal activity against Candida albicans 580 infected in neutropenic ICR/Swiss mouse candidiasis model assessed as dose required for 1-log10 reduction in […] per kidney administered intraperitoneally every 24 hrs up to 4 days measured per 24 hrs; type: functional
Summary of the method: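 Neutropenic mice (cyclophosphamide sc on days −4, −1 and +2) were infected iv 2 h before therapy. Five total doses from 0.078 to 20 mg/kg/24 h were given ip q24h for 4 days, three mice per regimen. Kidney CFU were measured at the end of therapy. Static and 1-log-kill doses were derived from a Hill sigmoid dose-effect fit.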

Candida albicans [9] = assay: Antifungal activity against Candida albicans K-1 infected in neutropenic ICR/Swiss mouse candidiasis model assessed as […] burden per kidney administered intraperitoneally once every 96 hrs measured per 96 hrs; type: functional; conditions: K-1, Kidney, ip; summary of the method: as §3
Candida albicans [10] = assay: Antifungal activity against Candida albicans K-1 infected in neutropenic ICR/Swiss mouse candidiasis model assessed as dose required to maintain […] of 3.90 +/- 0.15 log10CFU per kidney administered intraperitoneally once every 96 hrs measured per 96 hrs; type: functional; summary of the method: as §3
Candida albicans [11] = assay: Antifungal activity against Candida albicans 580 assessed as partial growth inhibition after 24 hrs by CLSI end point method; type: functional; conditions: Candida albicans, 580, 24 h
Summary of the method: (§4)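 CLSI M27-A2 broth dilution. Two end points read against the drug-free control well: partial inhibition (CLSI end point) and complete inhibition. Run in duplicate on four separate occasions; value is the mean. Drug stock in DMSO, diluted in 0.9% NaCl.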

Nakaseomyces glabratus [12] = assay: Antifungal activity against Candida glabrata 570 assessed as partial growth inhibition after 24 hrs by CLSI end point method; type: functional; conditions: Nakaseomyces glabratus, 570, 24 h
Summary of the method: (§5)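 Two end points were read against the drug-free control well: partial growth inhibition (the CLSI end point) and complete inhibition. Run in duplicate on four separate occasions; the value is the mean. Drug stock was made in DMSO and diluted in 0.9% NaCl.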

Nakaseomyces glabratus [13] = assay: Antifungal activity against Candida glabrata 35315 assessed as partial growth inhibition after 24 hrs by CLSI end point method; type: functional; conditions: Nakaseomyces glabratus, 35315, 24 h; summary of the method: as §5
Nakaseomyces glabratus [14] = assay: Antifungal activity against Candida glabrata 5376 assessed as partial growth inhibition after 24 hrs by CLSI end point method; type: functional; conditions: Nakaseomyces glabratus, 5376, 24 h; summary of the method: as §5
Nakaseomyces glabratus [15] = assay: Antifungal activity against Candida glabrata 37661 assessed as partial growth inhibition after 24 hrs by CLSI end point method; type: functional; conditions: Nakaseomyces glabratus, 37661, 24 h; summary of the method: as §5
Candida albicans [16] = assay: Antifungal activity against Candida albicans 580 assessed as complete growth inhibition after 24 hrs by CLSI end point method; type: functional; conditions: Candida albicans, 580, 24 h; summary of the method: as §4
Nakaseomyces glabratus [17] = assay: Antifungal activity against Candida glabrata 5376 infected in neutropenic ICR/Swiss mouse candidiasis model assessed as fungal count per kidney administered 2 hrs postinfection measured up to 48 hrs; type: functional
Summary of the method: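 Female ICR/Swiss mice (23–27 g) made neutropenic with cyclophosphamide s.c. (150 mg/kg day −4, 100 mg/kg day −1, 100 mg/kg day +2). Infected by tail vein with 0.1 ml inoculum (~6.1 log10 CFU/ml). Kidneys of untreated mice were homogenised and plated on SDA for 24 h at 35°C. Growth over 48 h is given as log10 CFU/kidney.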

Mus musculus = assay: Cmax in serum of neutropenic ICR/Swiss mouse candidiasis model at 5 mg/kg, ip up to 4 hrs by reverse-phase high-pressure liquid chromatography; type: ADME, organism-based; parameters: dose 5 mg/kg, route intraperitoneal; conditions: in vivo
Summary of the method: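 Infected neutropenic ICR/Swiss mice given single ip doses (5, 20 or 80 mg/kg; 0.2 ml); serum from three isoflurane-anaesthetised mice at 1, 4, 8, 12, 24 and 48 h, stored at −80°C, assayed by reverse-phase HPLC with fluorescence detection, loratadine internal standard, linear 10–50,000 ng/ml. Noncompartmental analysis; half-life by nonlinear least squares.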

Candida albicans [18] = assay: Antifungal activity against Candida albicans K-1 infected in neutropenic ICR/Swiss mouse candidiasis model assessed as reduction of […] in kidney at 5 mg/kg, ip administered 2 hrs postinfection as single dose measured after 96 hrs post dosing by time-kill assay; type: functional, organism-based; parameters: dose 5 mg/kg; summary of the method: as §1
Nakaseomyces glabratus [19] = assay: Antifungal activity against Candida glabrata 5376 infected in neutropenic ICR/Swiss mouse candidiasis model assessed as reduction of […] in kidney at 5 mg/kg, ip administered 2 hrs postinfection as single dose measured after 96 hrs post dosing by time-kill assay; type: functional, organism-based; parameters: dose 5 mg/kg; summary of the method: as §2

In the case of `CCCCCOc1ccc(-c2ccc(-c3ccc(C(=O)N[C@H]4C[C@@H](O)[C@@H](O)NC(=O)[C@@H]5[C@@H](O)[C@@H](C)CN5C(=O)[C@H]([C@@H](C)O)NC(=O)[C@H]([C@H](O)[C@@H](O)c5ccc(O)cc5)NC(=O)[C@@H]5C[C@@H](O)CN5C(=O)[C@H]([C@@H](C)O)NC4=O)cc3)cc2)cc1` [ANIDULAFUNGIN] ({pTerphenylCO(4''-OnC5H11)}-[Orn(4R-OH,5R-OH)]T[Hyp][hTyr(3S-OH,4S-OH)]T[Pro(3S-OH,4S-Me)]; lactam 1-C), the ED50 (Nakaseomyces glabratus [1]) is reported as 13.4 mg/kg, the Activity (Candida albicans [2]) is reported as “Active” and the Activity (Nakaseomyces glabratus [3]) is reported as “Active”. It also gave a Fu (Serum [4]) of 1%, a Fu (Serum [5]) of 1% and an Activity (Candida albicans [6]) of 38.3 mg/kg. For the same compound, the Activity (Candida albicans [7]) was 5.01 mg/kg, the Activity (Candida albicans [8]) was 2.31 mg/kg and the ED50 (Candida albicans [9]) was 2.13 mg/kg. For the same compound, the Activity (Candida albicans [10]) was 3.07 mg/kg, the MIC (Candida albicans [11]) was 0.015 µg/mL (≈ 0.0132 µM) and the MIC (Nakaseomyces glabratus [12]) was 0.03 µg/mL (≈ 0.0263 µM). It also gave an MIC (Nakaseomyces glabratus [13]) of 0.25 µg/mL (≈ 0.219 µM), an MIC (Nakaseomyces glabratus [14]) of 0.03 µg/mL (≈ 0.0263 µM) and an MIC (Nakaseomyces glabratus [15]) of 2 µg/mL (≈ 1.75 µM). The MIC (Candida albicans [16]) was 0.03 µg/mL (≈ 0.0263 µM), the log10cfu (Nakaseomyces glabratus [17]) was 2.1 and the Cmax (Mus musculus) was 4300 ng/mL. The Activity (Candida albicans [18]) was “Active” and the Activity (Nakaseomyces glabratus [19]) was “Active”.
